Key:
[1] = biological target: T1, Alpha-2A adrenergic receptor (Homo sapiens, UniProt P08913); assay: Affinity to human aAlpha-2A adrenergic receptor determined by radioligand binding techniques from chinese hamster ovary (CHO) cells; assay type: cell-based
T1 sequence (P08913 whole entry): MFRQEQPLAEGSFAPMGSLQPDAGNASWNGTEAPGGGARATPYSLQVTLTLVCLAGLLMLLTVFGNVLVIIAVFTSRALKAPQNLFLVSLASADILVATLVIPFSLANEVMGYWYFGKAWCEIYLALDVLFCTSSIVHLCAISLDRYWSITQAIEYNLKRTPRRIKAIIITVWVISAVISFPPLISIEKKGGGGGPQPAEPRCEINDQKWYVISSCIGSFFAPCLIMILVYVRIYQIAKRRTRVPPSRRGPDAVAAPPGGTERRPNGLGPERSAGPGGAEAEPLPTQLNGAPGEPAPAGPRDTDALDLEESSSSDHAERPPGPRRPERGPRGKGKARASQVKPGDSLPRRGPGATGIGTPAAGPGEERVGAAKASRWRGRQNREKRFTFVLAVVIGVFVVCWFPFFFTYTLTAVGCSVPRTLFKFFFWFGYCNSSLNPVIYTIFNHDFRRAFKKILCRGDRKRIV

[2] = biological target: T2, Alpha-1A adrenergic receptor (Homo sapiens) (UniProt P35348); assay: Agonist potency at Alpha-1 adrenergic receptor assayed in rat-1 fibroblasts expressing human Alpha-1 adrenergic receptor; assay type: functional
T2 sequence (whole entry): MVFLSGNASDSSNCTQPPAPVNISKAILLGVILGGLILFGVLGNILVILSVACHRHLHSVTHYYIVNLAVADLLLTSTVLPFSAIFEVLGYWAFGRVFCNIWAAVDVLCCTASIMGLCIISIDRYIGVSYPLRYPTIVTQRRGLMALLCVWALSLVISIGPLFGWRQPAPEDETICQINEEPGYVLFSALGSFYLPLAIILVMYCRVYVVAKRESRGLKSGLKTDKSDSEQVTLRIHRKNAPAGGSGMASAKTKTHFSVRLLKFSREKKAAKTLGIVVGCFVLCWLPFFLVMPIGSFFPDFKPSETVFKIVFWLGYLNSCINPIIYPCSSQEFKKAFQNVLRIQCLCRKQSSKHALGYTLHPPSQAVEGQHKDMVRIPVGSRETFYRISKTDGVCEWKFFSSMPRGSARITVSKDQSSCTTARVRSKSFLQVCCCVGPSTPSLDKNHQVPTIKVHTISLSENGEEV
In short: (§1)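 Rat-1 fibroblasts expressing human α1a/α1b/α1d, grown in DMEM with 10% heat-inactivated FBS and 0.6 mg/mL G418, plated 6000 cells/well and cultured 48 h at 37 °C. Loaded 2 h at 37 °C with Calcium Green (4 μM), 0.2% pluronic acid and 2.5 mM probenecid in HEPES buffer pH 7.4. FLIPR read at room temperature: 10 s baseline, then 50 s after compound. 11-point curves as % of 40 μM phenylephrine response, top concentration typically 5 μM.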

[3] = biological target: T3, Alpha-1B adrenergic receptor (Homo sapiens) (UniProt P35368); assay: Agonist potency at Alpha-1B adrenergic receptor assayed in rat-1 fibroblasts expressing human Alpha-1B adrenergic receptor; assay type: functional; in short: as §1
T3 sequence (whole entry): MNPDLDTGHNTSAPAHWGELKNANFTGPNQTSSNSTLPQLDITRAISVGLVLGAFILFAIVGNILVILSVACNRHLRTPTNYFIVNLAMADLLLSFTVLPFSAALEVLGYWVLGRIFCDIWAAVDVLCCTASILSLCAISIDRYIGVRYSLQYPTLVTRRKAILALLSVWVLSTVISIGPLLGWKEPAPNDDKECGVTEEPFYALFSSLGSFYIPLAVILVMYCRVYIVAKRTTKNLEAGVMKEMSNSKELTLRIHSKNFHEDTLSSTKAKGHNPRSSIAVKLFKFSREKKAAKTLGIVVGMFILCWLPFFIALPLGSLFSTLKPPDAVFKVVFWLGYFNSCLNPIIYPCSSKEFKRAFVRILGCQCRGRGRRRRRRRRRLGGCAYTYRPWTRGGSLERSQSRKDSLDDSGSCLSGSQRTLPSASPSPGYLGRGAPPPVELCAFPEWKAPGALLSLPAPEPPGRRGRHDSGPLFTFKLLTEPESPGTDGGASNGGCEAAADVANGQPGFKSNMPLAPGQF

[4] = biological target: T4, Alpha-2A adrenergic receptor (Homo sapiens) (UniProt P08913); assay: Agonist potency at Alpha-2A adrenergic receptor assayed in CHO cells expressing human alpha-2a; assay type: functional, cell-based
T4 sequence (whole entry): T1 sequence (P08913 whole entry)

[5] = biological target: T5, Alpha-1B adrenergic receptor (Homo sapiens, UniProt P35368); assay: Agonist potency at alpha-1b adrenoceptors assayed in rat-1 fibroblasts expressing human alpha-1b; assay type: functional; in short: as §1
T5 sequence (P35368 whole entry): T3 sequence (whole entry)

[6] = biological target: T6, Alpha-1D adrenergic receptor (Homo sapiens, UniProt P25100); assay: Agonist potency at Alpha-1D adrenergic receptor assayed in rat-1 fibroblasts; assay type: functional; in short: as §1
T6 sequence (P25100 whole entry): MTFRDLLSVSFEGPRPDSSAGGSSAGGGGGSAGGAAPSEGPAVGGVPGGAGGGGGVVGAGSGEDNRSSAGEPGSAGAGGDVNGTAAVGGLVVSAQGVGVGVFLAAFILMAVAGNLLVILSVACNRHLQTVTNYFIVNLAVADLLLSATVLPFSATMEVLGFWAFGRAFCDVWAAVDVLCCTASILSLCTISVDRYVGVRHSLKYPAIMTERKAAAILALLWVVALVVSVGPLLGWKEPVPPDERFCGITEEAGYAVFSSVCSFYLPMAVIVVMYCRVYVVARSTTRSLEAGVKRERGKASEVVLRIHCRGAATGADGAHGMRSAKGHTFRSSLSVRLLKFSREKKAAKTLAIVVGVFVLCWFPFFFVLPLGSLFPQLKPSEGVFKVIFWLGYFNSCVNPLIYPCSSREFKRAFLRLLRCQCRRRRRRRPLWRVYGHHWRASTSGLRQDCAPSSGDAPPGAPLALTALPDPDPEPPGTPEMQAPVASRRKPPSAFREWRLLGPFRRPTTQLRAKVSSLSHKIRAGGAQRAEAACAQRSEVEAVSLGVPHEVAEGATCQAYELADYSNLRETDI

[7] = biological target: T1, Alpha-2A adrenergic receptor; assay: Agonist potency at Alpha-2A adrenergic receptor assayed in CHO cells expressing human alpha 2a; assay type: functional, cell-based
[8] = biological target: T5, Alpha-1B adrenergic receptor; assay: Agonist potency at alpha-1b adrenoceptors assayed in rat-1 fibroblasts expressing human Alpha-1B adrenergic receptor; assay type: functional
In short: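 Human α1a, α1b or α1d receptors expressed in Rat-1 fibroblasts (DMEM, 10% heat-inactivated FBS, 0.6 mg/mL G418). Cells were plated at 6000/well and grown 48 h at 37 °C. They were loaded 2 h at 37 °C with Calcium Green (4 μM), pluronic acid 0.2% and probenecid 2.5 mM in HEPES buffer pH 7.4, then read by FLIPR at room temperature: 10 s baseline, 50 s after compound. 11-point curves were expressed as % of the 40 μM phenylephrine response; top concentration typically 5 μM.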

## CCCS(=O)(=O)c1ccccc1NCC1=NCCN1
[1]
  Ki: > 7940 nM
[2]
  pEC5: 7.16
[3]
  pEC5: < 4
[4]
  pEC5: < 5

## CSc1ccccc1NCC1=NCCN1
[5]
  EC50: 2.19 nM
[6]
  EC50: 8.91 nM
[7]
  EC50: 39.8 nM

## CS(=O)(=O)c1cc(Cl)ccc1NCC1=NCCN1
[8]
  EC50: > 100000 nM

— ChEMBL document CHEMBL1135421, “2-(Anilinomethyl)imidazolines as alpha1 adrenergic receptor agonists: the discovery of alpha1a subtype selective 2'-alkylsulfonyl-substituted analogues” (J Med Chem, 2002)
